Assay results from publication PMC7658932 (ACS Omega, 2020).

What was measured:
[1] = Radiolabeling efficiency/kinetics of chelators with ^177Lu; format: physicochemical; settings: 1 min, pH 5.5, RT, TLC, triplicate
Procedure, shortened: (§1)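 Test compound (20 μg) in Chelex-treated 0.25 M NH4OAc (pH 5.5) was mixed with 90YCl3 or 177LuCl3 (2.22 MBq, 60 μCi, in 0.05 M HCl) using acid-washed, metal-free plasticware. The mixture was shaken at 1000 rpm at RT for 1 h. Aliquots taken at set times were run on silica gel ITLC in acetonitrile/water 3:2 and scanned by radio-TLC. Complex ran at ~50 mm, free radionuclide at ~30 mm.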

[2] = Radiolabeling efficiency/kinetics of chelators with ^90Y; format: physicochemical; settings: pH 5.5, RT, TLC, triplicate
Procedure, shortened: as §1

- radiolabeling efficiency (%) [1]: > 97%
- radiolabeling efficiency (%) ([2]; 1 min): > 97%
- radiolabeling efficiency (%) ([2]; 10 min): > 99%
SMILES: O=C(O)CN1CCN(CCN(CC(=O)O)CC(=O)O)CCN(CC(CCCc2ccc([N+](=O)[O-])cc2)N(CC(=O)O)CC(=O)O)CC1 (stereo not drawn) [3p-C-NEPA, 2-{[2-(4-{2-[Bis(carboxymethyl)amino]-5-(4-nitrophenyl)pentyl}-7-(carboxymethyl)-1,4,7-triazonan-1-yl)ethyl](carboxymethyl)amino}acetic acid]
